Compounds with a hit are over-represented: about 3.7% of the library has one in this group of screens.
Kir21 block: inhibitors of mouse Kir2.1 inward-rectifier potassium channel; P35561; HEK293-Kir2.1, FluxOR thallium flux fluorescence; hits give low values; B-score at 10 µM; 310,000 compounds, 0.85% hits; AID 1672;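 active means fluorescence ratio B-score at or below minus 3 SD of library scores, with starting-brightness B-score within 2 SD, cut at about -4.2 in these data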;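 further: channel flux triggered by added potassium and thallium sulfate stimulus; B-score of peak minus minimum fluorescence over baseline after thallium stimulus; more negative B-score means stronger Kir2.1 block with less thallium influx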
KCNQ1 pot: potentiates or activates the human KCNQ1 potassium channel. CHO-K1 KCNQ1, thallium flux FluxOR fluorescence; hits give high values. AID 2648. 310,000 compounds, 0.35% hits. B-score at 10 µM;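 active means fluorescence ratio B-score, a plate-corrected score, at least three library SD, with initial intensity B-score within 5 SD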
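Schedule – 37 °C overnight plating, 90-min dark dye load, 20-min compound pretreatment · System – stable KCNQ1 CHO-K1 line · Probe or stimulus – thallium- and potassium-containing depolarizing buffer · Measured by – kinetic FluxOR fluorescence, 10 s baseline plus 110 s post-stimulus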
KCNK3 block: human KCNK3 channel inhibition, primary screen | B-score at 10 µM | 340,000 compounds, 0.84% hits | O14649 | AID 602410 | CHO-KCNK3 thallium flux, FluxOR fluorescence; hits give low values;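 active means B-score under library mean minus 4 SD, starting fluorescence ratio at most library mean plus 5 SD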;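 further: more negative B-score means stronger inhibition of thallium flux through KCNK3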
Target sequence (O14649 whole entry, looked up): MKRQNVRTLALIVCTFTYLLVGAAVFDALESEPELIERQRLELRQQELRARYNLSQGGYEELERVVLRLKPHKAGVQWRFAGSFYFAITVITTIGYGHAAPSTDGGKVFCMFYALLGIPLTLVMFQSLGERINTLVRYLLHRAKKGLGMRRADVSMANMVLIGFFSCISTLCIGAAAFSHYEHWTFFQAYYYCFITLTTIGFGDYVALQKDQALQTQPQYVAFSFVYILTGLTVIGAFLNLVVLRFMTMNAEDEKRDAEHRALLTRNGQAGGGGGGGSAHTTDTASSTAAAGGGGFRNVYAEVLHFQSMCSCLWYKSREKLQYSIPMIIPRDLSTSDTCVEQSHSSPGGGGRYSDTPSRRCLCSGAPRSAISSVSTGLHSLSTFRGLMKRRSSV
hERG rescue: compounds protecting human hERG from proarrhythmic drug block. CHO-hERG, FluxOR thallium flux, dofetilide IC70 present. activation (rescue from dofetilide block), less the hit threshold, % at 10 µM. 310,000 compounds, 0.51% hits;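 active means activation above the mean of controls blocked by dofetilide plus 5 SD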;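 further: thallium influx through hERG after potassium depolarization seen as dye fluorescence rise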
KCNK9 block: blocks the human KCNK9 two-pore domain potassium channel; B-score at 10 µM; HEK293 KCNK9, FluxOR thallium flux fluorescence; hits give low values; Q9NPC2; 310,000 compounds, 1.2% hits;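 active means ratio B-score over 3 SD below the library mean, with starting fluorescence within 5 SD of its mean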;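 further: negative B-score means less thallium flux so channel inhibition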
KCNQ1 block: human KCNQ1 channel inhibition; P51787; CHO-K1 KCNQ1, FluxOR thallium flux fluorescence; hits give high values; B-score at 10 µM; 310,000 compounds, 1.3% hits; AID 2642;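 active means compounds whose thallium flux B-score, printed positive for inhibition, exceeds three library SD while starting fluorescence stays within three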;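 further: channel opened by potassium depolarization with thallium stimulus after 20 min compound exposure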
An asterisk follows results filed as active; i = inactive; nt = not tested or not shown.

SMILES	Kir21 block	KCNQ1 pot	KCNK3 block	hERG rescue	KCNK9 block	KCNQ1 block
CCOc1ccccc1CNC(=O)C1CCN(c2nnc(C)c3c(C)n(-c4ccc(C)cc4)nc23)CC1	-0.54	i	i	-11	i	i
CCOC(=O)CSC1=C(C#N)C(c2ccc(C)o2)CC(=O)N1 (stereo not given)	-4.4*	i	i	-3	i	i
CCN(CC)CC(=O)Nc1sc(C)c(C)c1C(=O)c1ccc(C)cc1	0.01	i	i	-18	i	6*
CCC1(C)CC2(CCCN(CCC(=O)c3ccccc3)C2)CCO1 (stereo not given)	1.9	i	i	-6	i	i
O=S(=O)(/N=C(\c1ccccc1F)N1CCCCC1)c1ccccc1	0.04	i	i	-10	i	i
CCn1c(O)c(N=NC(=O)CNC(=O)c2ccccc2F)c2ccccc21	0.05	i	i	-4	i	i
CS(=O)(=O)N(CC(=O)N1CCOCC1)c1cc(C(F)(F)F)ccc1Cl	1.2	i	i	7.3*	i	i
OC(CNCc1ccco1)COc1ccccc1 (stereo not given)	-0.05	i	i	-4	i	i
CCN1CCc2c(sc(NC(=O)c3ccc(S(=O)(=O)N(C)c4ccccc4)cc3)c2C(=O)NC)C1	-3.3	i	i	-22	i	21*
Nc1nc2c(s1)CCc1c-2cnn1-c1ccccc1	-4.5*	i	i	2	i	i
O=C(NCCN1CCN(c2ccccc2)CC1)C1CCN(S(=O)(=O)c2cccc3nsnc23)CC1	0.09	i	i	-7	i	i
COc1ccc(C(CNC(=O)c2ccc(S(=O)(=O)N3CC(C)CC(C)C3)cc2)N(C)C)cc1 (stereo not given)	nt	nt	i	nt	nt	nt
O=C(N/N=C/c1ccc(COc2ccc(Br)cc2)o1)c1ccco1	-1.8	i	i	-9	i	i
CCCC1(CCC)NC(=O)N(CC(=O)Nc2ccc(Cl)c(S(=O)(=O)N3CCOCC3)c2)C1=O	nt	nt	i	nt	nt	nt
C=CC1CN(C(=O)OCC(Cl)(Cl)Cl)C2CC3c4ccc(OC)cc4NC3C3CC1C2CO3 (stereo not given)	-0.73	i	nt	-17	i	7*
CCOC(=O)C1CCN(S(=O)(=O)c2c(Cl)ccc3nonc23)CC1	-1.1	9*	i	-19	i	i
CCCCCCCN1C(Nc2ccccc2)=NC[C@@H]1Cc1ccccc1	-5.6*	i	i	-22	i	7*
CC(=O)c1cccc(NC(=S)NC(=O)c2cccc(C)c2)c1	0.69	i	i	-8	i	i
Cc1ccc(CNC(=O)c2cn(C)c(=O)c3c2c2ccccc2n3C)o1	0.03	i	i	-9	i	i
COc1ccccc1C1CC(c2ccco2)=NN1c1ccccc1 (stereo not given)	-0.26	i	i	-6	-7.6*	i
Cc1ccc(C(=O)OCC(=O)N2CC(C)CC(C)C2)cc1S(=O)(=O)N1CCOCC1 (stereo not given)	0.17	i	i	-9	i	i
Cc1cccc(OCC(O)CN2CCc3ccccc3C2)c1 (stereo not given)	-8.8*	i	i	-11	i	i
Cn1c(=O)c2cc3ccccc3nc2n(C)c1=O	0.42	i	i	-1	i	i
CCn1c(=O)c([N+](=O)[O-])c(Cl)c2ccccc21	-0.05	i	i	-29	i	7*
N#CC(c1ccc(Cl)cc1)c1ccc2c(C(F)(F)F)cc(C(F)(F)F)nc2n1 (stereo not given)	-2.1	60*	i	-4	i	i
COc1ccccc1COCC(O)CN1CCCCC1CO (stereo not given)	0.31	i	i	-1	i	i
CS(=O)(=O)N1c2ccccc2[C@]2(Br)C[C@H]3C(=O)N[C@@H](Cc4ccccc4)C(=O)N3[C@H]12	-0.45	i	i	-8	i	i
